Measured values as given in ChEMBL document CHEMBL1165965, “Synthesis and structure-activity relationships of 1,2,3,4-tetrahydropyrido[2,3-b]pyrazines as potent and selective inhibitors of the anaplastic lymphoma kinase” (Bioorg Med Chem, 2010).

biological target: ALK tyrosine kinase receptor (Homo sapiens, UniProt Q9UM73); experiment: Inhibition of ALK phosphorylation in human Karpas-299 cells by immunoblotting and ELISA; format: cell-based
How it was run: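 Karpas-299 cells were treated with compound, then lysed in Tris pH 7.5 / 1% Triton X-100 buffer containing phosphatase and protease inhibitors, briefly sonicated and cleared. For immunoblots, SDS–PAGE was probed with phospho-NPM-ALK(Y664) or total ALK antibodies and bands were quantified by ECL. For ELISA, lysates were captured overnight at 4 °C on anti-ALK, detected with anti-phospho-ALK(Y664) plus AP secondary, and read by 4-MeUP fluorescence.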

ALK tyrosine kinase receptor, sequence (Q9UM73 whole entry): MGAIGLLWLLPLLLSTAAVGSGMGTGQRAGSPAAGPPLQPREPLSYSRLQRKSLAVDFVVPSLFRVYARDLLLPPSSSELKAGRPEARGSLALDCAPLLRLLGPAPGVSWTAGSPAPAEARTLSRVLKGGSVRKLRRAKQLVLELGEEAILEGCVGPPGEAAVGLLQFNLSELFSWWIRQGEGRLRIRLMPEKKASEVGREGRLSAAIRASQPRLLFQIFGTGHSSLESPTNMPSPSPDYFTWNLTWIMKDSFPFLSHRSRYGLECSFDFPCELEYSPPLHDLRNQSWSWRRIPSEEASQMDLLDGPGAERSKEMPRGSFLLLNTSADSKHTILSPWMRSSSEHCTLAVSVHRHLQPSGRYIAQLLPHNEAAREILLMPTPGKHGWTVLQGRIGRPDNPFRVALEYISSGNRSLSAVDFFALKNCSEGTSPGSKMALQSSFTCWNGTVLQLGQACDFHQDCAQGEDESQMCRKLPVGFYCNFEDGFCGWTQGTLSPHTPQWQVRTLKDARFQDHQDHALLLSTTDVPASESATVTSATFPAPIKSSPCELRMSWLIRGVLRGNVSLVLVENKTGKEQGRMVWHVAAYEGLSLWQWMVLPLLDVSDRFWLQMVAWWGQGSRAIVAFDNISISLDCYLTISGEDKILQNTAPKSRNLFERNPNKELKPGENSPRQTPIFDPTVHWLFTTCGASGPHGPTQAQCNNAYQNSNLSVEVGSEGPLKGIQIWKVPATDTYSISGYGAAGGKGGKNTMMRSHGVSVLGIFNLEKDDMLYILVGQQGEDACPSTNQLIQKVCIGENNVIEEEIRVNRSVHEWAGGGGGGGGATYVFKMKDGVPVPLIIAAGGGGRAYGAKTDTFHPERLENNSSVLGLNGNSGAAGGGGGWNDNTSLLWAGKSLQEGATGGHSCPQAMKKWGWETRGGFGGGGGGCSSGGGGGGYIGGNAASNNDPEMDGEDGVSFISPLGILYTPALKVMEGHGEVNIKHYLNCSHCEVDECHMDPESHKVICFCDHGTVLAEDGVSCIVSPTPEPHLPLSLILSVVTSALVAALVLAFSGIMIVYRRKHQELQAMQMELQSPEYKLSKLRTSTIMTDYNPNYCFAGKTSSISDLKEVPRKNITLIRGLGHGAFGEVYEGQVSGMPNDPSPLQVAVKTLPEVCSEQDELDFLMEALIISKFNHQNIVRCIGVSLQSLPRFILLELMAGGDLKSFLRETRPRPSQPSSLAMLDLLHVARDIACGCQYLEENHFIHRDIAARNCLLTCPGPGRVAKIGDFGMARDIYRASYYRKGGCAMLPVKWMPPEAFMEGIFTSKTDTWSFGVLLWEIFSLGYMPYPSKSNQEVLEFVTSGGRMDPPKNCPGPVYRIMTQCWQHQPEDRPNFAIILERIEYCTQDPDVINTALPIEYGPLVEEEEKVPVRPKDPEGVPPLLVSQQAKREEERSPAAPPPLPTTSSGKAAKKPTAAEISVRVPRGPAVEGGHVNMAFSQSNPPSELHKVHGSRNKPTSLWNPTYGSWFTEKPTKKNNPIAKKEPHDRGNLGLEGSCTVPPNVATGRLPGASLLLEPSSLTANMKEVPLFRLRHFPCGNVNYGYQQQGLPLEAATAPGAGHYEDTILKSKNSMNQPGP

| SMILES | IC50 |
| --- | --- |
| COC1CCN(C(=O)c2ccc(-c3cnc4c(c3)N(Cc3cc(Cl)ccc3C(F)(F)F)CCN4)cc2)CC1 | 450 nM |
| O=C(c1ccc(-c2cnc3c(c2)N(Cc2cc(Cl)ccc2C(F)(F)F)CCN3)cc1)N1CCC(N2CCCC2)CC1 | 250 nM |

The remaining compounds from weak to strong by IC50, led by results:

| IC50 | SMILES |
| --- | --- |
| 250 nM | CC(=O)N1CCN(c2cc(-c3cnc4c(c3)N(Cc3cc(Cl)ccc3C(F)(F)F)CCN4)ccn2)CC1 |
| 200 nM | CN1CCN(c2ccc(-c3cnc4c(c3)N(Cc3cc(F)ccc3F)CCN4)cn2)CC1 |
| 150 nM | FC(F)(F)c1ccc(Cl)cc1CN1CCNc2ncc(-c3ccnc(N4CCNCC4)c3)cc21 |
